Reference: ChEMBL document CHEMBL1149211, “Synthesis of 1,7-annulated indoles and their applications in the studies of cyclin dependent kinase inhibitors” (Bioorg Med Chem Lett, 2004)
In brackets after ≈: the same amount, converted by molar mass.

What was measured:
[1] = Solubility measured in 10% solution in EtOH.; assay type: physicochemical; settings: read-out: S
In short: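 Solubility determined in 10% solutol in ethanol.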

[2] = target: T1, Cyclin-dependent kinase 4/cyclin D1 (Homo sapiens, UniProt P11802); assay: Inhibition of Cyclin D1-cyclin-dependent kinase 4.; assay type: protein-complex assay
T1 sequence (P11802 whole entry): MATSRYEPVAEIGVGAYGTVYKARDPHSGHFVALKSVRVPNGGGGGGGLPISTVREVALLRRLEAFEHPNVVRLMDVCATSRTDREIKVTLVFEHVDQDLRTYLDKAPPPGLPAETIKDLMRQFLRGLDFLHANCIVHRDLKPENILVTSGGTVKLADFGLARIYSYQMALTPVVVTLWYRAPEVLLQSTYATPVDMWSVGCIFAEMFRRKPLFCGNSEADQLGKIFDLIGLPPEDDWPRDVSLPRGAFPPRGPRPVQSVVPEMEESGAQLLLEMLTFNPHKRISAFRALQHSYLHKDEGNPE
T1 sequence (P24385 whole entry, further chain): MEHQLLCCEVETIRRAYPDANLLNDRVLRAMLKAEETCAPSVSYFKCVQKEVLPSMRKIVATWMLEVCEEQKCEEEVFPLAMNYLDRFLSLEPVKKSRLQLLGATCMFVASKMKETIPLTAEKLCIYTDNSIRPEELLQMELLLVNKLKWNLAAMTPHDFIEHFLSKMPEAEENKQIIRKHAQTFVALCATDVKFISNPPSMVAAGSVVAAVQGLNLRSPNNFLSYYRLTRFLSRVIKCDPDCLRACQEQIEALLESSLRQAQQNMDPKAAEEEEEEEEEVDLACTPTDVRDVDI
In short: (§1)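 Cyclin D1/CDK4 enzyme inhibition determined by measuring phosphorylation of Rb protein; staurosporine included as standard; IC50 derived.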

[3] = target: Cyclin-dependent kinase 2/cyclin E (Homo sapiens, UniProt P24941); assay: Inhibition of Cyclin E-cyclin-dependent kinase 2 mediated RbING-phosphorylation; assay type: protein-complex assay
In short: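 Cyclin E/CDK2 enzyme assay following substrate phosphorylation, with Rb^ING as substrate; staurosporine run as standard; IC50 reported.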

HCT-116 [4] = assay: Antiproliferative activity against HCT116 (human colon carcinoma) cell line.; assay type: functional, cell-based
HCT-116 [5] = assay: G1 cell cycle arrest (fold increase over control) in HCT116 cells at 3*IC50; assay type: functional, Homo sapiens
In short: (§2)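 HCT-116 cells exposed to compound for 24 h, then analysed by flow cytometry; G1 arrest expressed as fold increase of G1 population over untreated control.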

HCT-116 [6] = assay: G1 cell cycle arrest (fold increase over control) in HCT116 cells at IC50; assay type: functional, Homo sapiens; in short: as §2
NCI-H460 = assay: Antiproliferative activity against NCIH-460 (human lung) cell line.; assay type: functional, cell-based
[7] = target: cAMP-dependent protein kinase (PKA) (Homo sapiens, UniProt P22694+P17612+P22612); assay: Inhibition of protein kinase A mediated histone phosphorylation; assay type: protein assay
In short: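 PKA enzyme assay measuring phosphorylation of histone substrate; staurosporine used as standard; IC50 reported.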

[8] = target: Cyclin-dependent kinase 4 (Homo sapiens) (UniProt P11802); assay: Inhibition of CDK4-specific Rb-S780 phosphorylation of HCT116 cells at 2xIC50 for 24 hr; assay type: functional, cell-based; settings: HCT-116
Sequence of Cyclin-dependent kinase 4 (Homo sapiens) (P11802 whole entry): as the sequence (P11802 whole entry) above
In short: (§3)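 HCT-116 colon carcinoma cells treated 24 h with compound at 1× and 2× its antiproliferation IC50; Rb phosphorylation at Ser780 measured by Western blot with phospho-specific antibody; value expressed as % pRb inhibition.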

[9] = target: Cyclin-dependent kinase 4 (Homo sapiens) (UniProt P11802); assay: Inhibition of CDK4-specific Rb-S780 phosphorylation of HCT116 cells at 1xIC50 for 24 hr; assay type: functional, cell-based; settings: HCT-116; in short: as §3
[10] = target: T1, Cyclin-dependent kinase 4/cyclin D1; assay: Inhibition of Cyclin D1-cyclin-dependent kinase 4 mediated Rb21-phosphorylation; assay type: protein-complex assay; settings: in the assay text read “RbING-phosphorylation” for “Rb21-phosphorylation”; in short: as §1

| SMILES | solubility [1] | IC50 [2] | IC50 [3] | IC50 (HCT-116 [4]) | Fold increase (HCT-116 [5]) | Fold increase (HCT-116 [6]) | IC50 (NCI-H460) | IC50 [7] | inhibition [8] | inhibition [9] | IC50 [10] |
| --- | --- | --- | --- | --- | --- | --- | --- | --- | --- | --- | --- |
| O=C1NC(=O)c2c1c1c3ccc(F)cc3[nH]c1c1c2c2cccc3c2n1C(CO)CC3 (stereo not given) | 620 µg/mL (≈ 1500 µM) | 2 nM | 79 nM | 820 nM | 2.12 | 1.7 | 260 nM | 3020 nM | – | – | – |
| O=C1NC(=O)c2c1c1c3ccccc3[nH]c1c1c2c2cccc3c2n1CC(CO)C3 (stereo not given) | 120 µg/mL (≈ 303 µM) | 71 nM | 217 nM | 910 nM | 1.95 | 2.04 | 960 nM | > 2000 nM | 55% | 21% | – |
| O=C1NC(=O)c2c1c1c3ccccc3ccc1c1c2c2cccc3c2n1CC(CO)C3 (stereo not given) | – | 72 nM | > 2000 nM | 940 nM | 1.64 | 1.14 | 740 nM | > 2000 nM | – | – | – |
| O=C1NC(=O)C(c2cn3c4c(cccc24)CC(CCl)C3)=C1c1c[nH]c2cc(F)ccc12 (stereo not given) | – | 64 nM | – | 3270 nM | – | – | 5650 nM | > 20000 nM | – | – | – |
| CN(C)CC1Cc2cccc3c(C4=C(c5c[nH]c6ccccc56)C(=O)NC4=O)cn(c23)C1 (stereo not given) | – | 898 nM | – | 770 nM | 1.17 | 1 | 4750 nM | – | – | – | – |
| O=C1NC(=O)c2c1c1c3ccc(F)cc3[nH]c1c1c2c2cccc3c2n1CC(CO)C3 (stereo not given) | 890 µg/mL (≈ 2150 µM) | 22 nM | 141 nM | 360 nM | 2.32 | 1.67 | 430 nM | > 2000 nM | 53% | 25% | – |
| COC(=O)CC(NCC1Cc2cccc3c(C4=C(c5c[nH]c6cc(F)ccc56)C(=O)NC4=O)cn(c23)C1)C(=O)OC (stereo not given) | – | 671 nM | – | > 10000 nM | – | – | > 10000 nM | – | – | – | – |
| O=C1NC(=O)c2c1c1c3ccc(Br)cc3[nH]c1c1c2c2cccc3c2n1CC(CO)C3 (stereo not given) | 830 µg/mL (≈ 1750 µM) | 10 nM | > 2000 nM | 500 nM | – | 1.6 | 360 nM | > 2000 nM | 74% | 56% | – |
| O=C1NC(=O)c2c1c1c3ccccc3[nH]c1c1c2c2cccc3c2n1CC(CO)CC3 (stereo not given) | 1070 µg/mL (≈ 2610 µM) | 126 nM | – | 540 nM | 1.9 | 1.8 | 330 nM | – | 85% | 71% | – |
| CNCC1Cc2cccc3c(C4=C(c5c[nH]c6cc(F)ccc56)C(=O)NC4=O)cn(c23)C1.Cl (stereo not given) | – | 8 nM | – | 1730 nM | – | – | 5150 nM | 383 nM | – | – | – |
| Cn1ccc2ccc3c(c4c(c5c6cccc7c6n(c35)CC(CO)C7)C(=O)NC4=O)c21 (stereo not given) | – | 84 nM | 650 nM | 680 nM | 2.25 | 1.13 | 210 nM | – | – | – | – |
| O=C1NC(=O)c2c1c1c3ccc(C(F)(F)F)cc3[nH]c1c1c2c2cccc3c2n1CC(CO)C3 (stereo not given) | 4810 µg/mL (≈ 10400 µM) | 23 nM | – | 1250 nM | 1.47 | 1.34 | 690 nM | > 2000 nM | – | – | – |
| O=C1NC(=O)c2c1c1c3ccccc3ccc1c1c2c2cccc3c2n1CCC3CO (stereo not given) | – | 210 nM | – | 1250 nM | 1.3 | 1.2 | 1720 nM | > 2000 nM | – | – | – |
| COc1ccc2c(c1)[nH]c1c2c2c(c3c4cccc5c4n(c13)CC(CO)C5)C(=O)NC2=O (stereo not given) | 490 µg/mL (≈ 1150 µM) | 15 nM | 284 nM | 1830 nM | 2 | 1.8 | 1960 nM | > 2000 nM | 77% | 69% | – |
| NC(=O)[C@@H]1CCCN1CC1Cc2cccc3c(C4=C(c5c[nH]c6cc(F)ccc56)C(=O)NC4=O)cn(c23)C1 (stereo not given in full) | – | – | – | > 10000 nM | – | – | > 10000 nM | – | – | – | > 2000 nM |
| O=C1NC(=O)c2c1c1c3ccccc3[nH]c1c1c2c2cccc3c2n1C(CO)CC3 (stereo not given) | 570 µg/mL (≈ 1440 µM) | 18 nM | 219 nM | 920 nM | 1.51 | 1.32 | 820 nM | 858 nM | 65% | 53% | – |
| O=C1NC(=O)c2c1c1c3ccccc3ccc1c1c2c2cccc3c2n1C(CO)CC3 (stereo not given) | 2780 µg/mL (≈ 6840 µM) | 175 nM | – | 1120 nM | 1.32 | 1.17 | 540 nM | > 2000 nM | – | – | – |
| O=C1NC(=O)c2c1c1c3ccccc3[nH]c1c1c2c2cccc3c2n1CCC3CO (stereo not given) | – | 31 nM | – | 370 nM | 1.44 | 1.17 | 540 nM | > 2000 nM | 23% | 0% | – |
